# Reference: article PMC7917164 (Bioorganic & medicinal chemistry, 2020)
# Where a name gives a salt, the structure may show the parent alone.
# Legend:
# [1] = system: Aβ42 levels (γ-secretase modulation) in SHSY5Y-APP cells; assay: Cell-based ELISA assay for measuring extracellular Aβ42 levels; parameters: species or system human
# [2] = Pharmacokinetic evaluation after single iv and po administration; assay type: in vivo, male CD-1 mice; conditions: for clearance at 24 h: male, CD-1, mouse, plasma, 1 mg/kg; for clearance at 24 h / Clearance as share of mouse hepatic blood flow: iv; for Fraction of oral dose absorbed: accounting for first-pass effects; for Clearance as share of mouse hepatic blood flow: male CD-1 mice, hepatic blood flow ~90 mL/min/kg
# [3] = system: Notch processing by γ-secretase; assay: Notch processing in H4-APP751 cells transfected with the NΔE construct; assay type: cell-based, human; conditions: 24hrs, 22d 10 μM and 1 μM, DAPT 300 nM and 100 nM
# In short: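 H4 human neuroglioma cells stably overexpressing human APP751 were transfected with an […] Myc-tagged NΔE Notch construct. They were then treated with the test compound, a reference γ-secretase inhibitor or vehicle for 24 h and harvested 48 h post-transfection. Western blots were probed with anti-Myc antibody to detect NΔE and NICD, with β-actin as loading control.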
# [4] = system: plasma Aβ38, Aβ40 and Aβ42 levels; assay: Pharmacodynamic study using J20 mice; assay type: in vivo, female J20 mice; conditions: daily oral, 3-day treatment
# In short: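 Female J20 transgenic mice (5–6 months old, n=5/dose) received the test compound or vehicle (5% NMP/95% PEG300) by oral gavage once daily for three days. Animals were killed 4 h after the day-3 dose, and plasma and brain were collected. Aβ38, Aβ40 and Aβ42 were quantified with Meso Scale multiplex kits, and data were analysed as mean ± SEM with ANOVA.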
SMILES,Parent Aβ42 IC50 [1] [nM],clearance at 24 h [2] [mL/min/kg],"Fraction of oral dose absorbed ([2]; po, mice)",further results
"CCn1nc(C(F)(F)F)cc1Nc1nc(-c2ccc(-n3cnc(C)c3)c(OC)n2)cs1 [Compound 60, N-(1-ethyl-3-(trifluoromethyl)-1H-pyrazol-5-yl)-4-(6-methoxy-5-(4-methyl-1H-imidazol-1-yl)pyridin-2-yl)thiazol-2-amine]",98,26.8,greater than 80%,
"C[C@H](NC(=O)Cc1cc(F)cc(F)c1)C(=O)N[C@H](C(=O)OC(C)(C)C)c1ccccc1 [DAPT, reference compound]",,,,Notch processing (NΔE to NICD) [3]: significantly inhibits
"COc1nc(-c2csc(Nc3c4c(nn3C)CCC4)n2)ccc1-n1cnc(C)c1 [Compound 63, 4-(6-methoxy-5-(4-methyl-1H-imidazol-1-yl)pyridin-2-yl)-N-(2-methyl-2,4,5,6-tetrahydrocyclopenta[c]pyrazol-3-yl)thiazol-2-amine]",>1000,21.8,greater than 80%,Clearance as share of mouse hepatic blood flow [2]: ~24%
"CCn1nc(C2(C)CC2)cc1Nc1nc(-c2ccc(-n3cnc(C)c3)c(OC)n2)cs1 [Compound 59, N-(1-ethyl-3-(1-methylcyclopropyl)-1H-pyrazol-5-yl)-4-(6-methoxy-5-(4-methyl-1H-imidazol-1-yl)pyridin-2-yl)thiazol-2-amine]",,12.1,,Clearance as share of mouse hepatic blood flow [2]: approximately 13%
"COc1nc(-c2csc(Nc3c4c(nn3CCF)CCCC4)n2)ccc1-n1cnc(C)c1 [Compound 46, N-(2-(2-fluoroethyl)-4,5,6,7-tetrahydro-2H-indazol-3-yl)-4-(6-methoxy-5-(4-methyl-1H-imidazol-1-yl)pyridin-2-yl)thiazol-2-amine]",110,57.8,nearly complete,"Share of absorbed dose metabolized during the first-pass ([2]; po, mice, assuming hepatic elimination): approximately 60%; Effect on plasma Aβ42 and Aβ40 ([4]; 25, 50 and 100 mg/kg): plateau between 50 and 100 mg/kg; Effect on Aβ38 levels ([4]; plasma): reduced"
"CCCn1nc(C(C)(C)C)cc1Nc1nc(-c2ccc(-n3cnc(C)c3)c(OC)n2)cs1 [Compound 53, N-(3-(tert-butyl)-1-propyl-1H-pyrazol-5-yl)-4-(6-methoxy-5-(4-methyl-1H-imidazol-1-yl)pyridin-2-yl)thiazol-2-amine dihydrochloride]",86,,,
"COc1nc(-c2csc(Nc3c4c(nn3CCN3CCCCC3)CCCC4)n2)ccc1-n1cnc(C)c1 [Compound 43, 4-(6-methoxy-5-(4-methyl-1H-imidazol-1-yl)pyridin-2-yl)-N-(2-(2-(piperidin-1-yl)ethyl)-4,5,6,7-tetrahydro-2H-indazol-3-yl)thiazol-2-amine]",475,,,
"COc1nc(-c2csc(Nc3c4c(nn3CCCO)CCCC4)n2)ccc1-n1cnc(C)c1 [Compound 50, 3-(3-((4-(6-methoxy-5-(4-methyl-1H-imidazol-1-yl)pyridin-2-yl)thiazol-2-yl)amino)-4,5,6,7-tetrahydro-2H-indazol-2-yl)propan-1-ol]",229,,,
"CCn1nc2c(c1Nc1nc(-c3ccc(-n4cnc(C)c4)c(OC)n3)cs1)C(C)CC2(C)C (racemic) [Compound 72, (+/−)-N-(2-ethyl-4,6,6-trimethyl-2,4,5,6-tetrahydrocyclopenta[c]pyrazol-3-yl)-4-(6-methoxy-5-(4-methyl-1H-imidazol-1-yl)pyridin-2-yl)thiazol-2-amine]",49,,,
"CCn1nc2c(c1Nc1nc(-c3ccc(-n4cnc(C)c4)c(OC)n3)cs1)CCC2(C)C [Compound 71, N-(2-ethyl-6,6-dimethyl-2,4,5,6-tetrahydrocyclopenta[c]pyrazol-3-yl)-4-(6-methoxy-5-(4-methyl-1H-imidazol-1-yl)pyridin-2-yl)thiazol-2-amine]",62,,,
